ChEMBL document CHEMBL3244061, “Angiotensin II analogues. 12. Role of the aromatic ring of position 8 phenylalanine in pressor activity” (J Med Chem, 1979)
Peptide text beside a SMILES is read from it.

Columns and labels:
Rattus norvegicus [1] = organism: Rattus norvegicus; assay: Induction of pressor activity in nephrectomized, pentolinium-treated rat model relative to angiotensin 2; format: organism-based; conditions: in vivo
Summary of the method: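 Pressor activity was measured in male rats that were nephrectomized, treated with pentolinium and anesthetized with pentobarbital. Peptides were dissolved in normal saline containing 0.1% polyvinylpyrrolidone and kept in siliconized glass. Molarities of all solutions, including the angiotensin II standard, were set from peptide content determined by amino acid analysis of hydrolysates. Activity was expressed relative to angiotensin II.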

Rattus norvegicus [2] = organism: Rattus norvegicus; assay: Inhibition of angiotensin-2-induced pressor activity in rat assessed as duration of action; format: functional, organism-based
Summary of the method: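 Antagonist was given to rats as a single 4000 pmol dose. Pressor responses to 20 pmol angiotensin II were then followed. Duration of action (T1/2) was taken as the time for the angiotensin II response to recover to one-half of its pretreatment level.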

Rattus norvegicus [3] = organism: Rattus norvegicus; assay: Inhibition of 70 pmol angiotensin-2-induced pressor activity in rat at 1400 pmol/min co-infused with angiotensin-2 measured after 30 mins; format: functional
Summary of the method: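 Antagonist and angiotensin II were coinjected at a 20:1 ratio (1400 pmol/70 pmol per minute) for 30 min. The percent reduction of the angiotensin II pressor effect was recorded. Recovery to one-half of the pretreatment level was followed after the infusion stopped.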

Rattus norvegicus [4] = organism: Rattus norvegicus; assay: Inhibition of 3 to 12 pmol angiotensin-2-induced pressor activity in rat at 400 pmol measured after 30 mins; format: functional
Summary of the method: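 A single 400 pmol injection of antagonist was given. Pressor responses to single angiotensin II doses of 3, 6 and 12 pmol were then tracked. Duration (T1/2) was taken as the time for the responses to return to one-half of the pretreatment level.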

CC[C@H](C)[C@H](NC(=O)[C@H](Cc1ccc(O)cc1)NC(=O)[C@@H](NC(=O)[C@H](CCCNC(=N)N)NC(=O)[C@@H](N)CC(=O)O)C(C)C)C(=O)N[C@@H](Cc1c[nH]cn1)C(=O)N1CCC[C@H]1C(=O)N[C@@H](Cc1ccc(F)cc1)C(=O)O
Activity (Rattus norvegicus [1]): 100%

H-DRVYIHPY-OH
Activity (Rattus norvegicus [1]): 83%

CCCC[C@H](NC(=O)[C@@H]1CCCN1C(=O)[C@H](Cc1cnc[nH]1)NC(=O)[C@@H](NC(=O)[C@H](Cc1ccc(O)cc1)NC(=O)[C@@H](NC(=O)[C@H](CCCNC(=N)N)NC(=O)[C@@H](N)CC(N)=O)C(C)C)[C@@H](C)CC)C(=O)O (HELM PEPTIDE1{N.R.V.Y.I.H.P.[Nle]}$$$$V2.0)
Activity (Rattus norvegicus [1]): 7.3%

H-DRVYIHPV-OH
Activity (Rattus norvegicus [1]): 0.5%

CC[C@H](C)[C@H](NC(=O)[C@H](Cc1ccc(O)cc1)NC(=O)[C@@H](NC(=O)[C@H](CCCNC(=N)N)NC(=O)[C@@H](N)CC(N)=O)C(C)C)C(=O)N[C@@H](Cc1cnc[nH]1)C(=O)N1CCC[C@H]1C(=O)NC1(C(=O)O)Cc2ccccc2C1 (HELM PEPTIDE1{N.R.V.Y.I.H.P.[O=C(O)C1(N[*:1])Cc2ccccc2C1]}$$$$V2.0)
Activity (Rattus norvegicus [1]): 0.1%

CC[C@H](C)[C@H](NC(=O)[C@H](Cc1ccc(O)cc1)NC(=O)[C@@H](NC(=O)[C@H](CCCNC(=N)N)NC(=O)[C@@H](N)CC(N)=O)C(C)C)C(=O)N[C@@H](Cc1cnc[nH]1)C(=O)N1CCC[C@H]1C(=O)N[C@@H](Cc1ccc([N+](=O)[O-])cc1)C(=O)O (HELM PEPTIDE1{N.R.V.Y.I.H.P.[O=C(O)[C@H](Cc1ccc([N+](=O)[O-])cc1)N[*:1]]}$$$$V2.0)
Activity (Rattus norvegicus [1]): 15%

CC[C@H](C)[C@H](NC(=O)[C@H](Cc1ccc(O)cc1)NC(=O)[C@@H](NC(=O)[C@@H](C)N)C(C)C)C(=O)N[C@@H](Cc1cnc[nH]1)C(=O)N1CCC[C@H]1C(=O)N[C@@H](CC(C)C)C(=O)O
Activity (Rattus norvegicus [1]): 1.4%

H-NRVYIHPL-OH
Activity (Rattus norvegicus [1]): 1.2%

CC[C@H](C)[C@H](NC(=O)[C@H](Cc1ccc(O)cc1)NC(=O)[C@@H](NC(=O)[C@H](CCCNC(=N)N)NC(=O)[C@@H](N)CC(=O)O)C(C)C)C(=O)N[C@@H](Cc1c[nH]cn1)C(=O)N1CCC[C@H]1C(=O)N[C@@H](Cc1ccc(OC)cc1)C(=O)O
Activity (Rattus norvegicus [1]): 33%

CCCCC[C@H](NC(=O)[C@@H]1CCCN1C(=O)[C@H](Cc1cnc[nH]1)NC(=O)[C@@H](NC(=O)[C@H](Cc1ccc(O)cc1)NC(=O)[C@@H](NC(=O)[C@H](CCCNC(=N)N)NC(=O)[C@@H](N)CC(N)=O)C(C)C)[C@@H](C)CC)C(=O)O (HELM PEPTIDE1{N.R.V.Y.I.H.P.[CCCCC[C@H](N[*:1])C(=O)O]}$$$$V2.0)
Activity (Rattus norvegicus [1]): 11.5%

CC[C@H](C)[C@H](NC(=O)[C@H](Cc1ccc(O)cc1)NC(=O)[C@@H](NC(=O)[C@H](CCCNC(=N)N)NC(=O)[C@@H](N)CC(N)=O)C(C)C)C(=O)N[C@@H](Cc1cnc[nH]1)C(=O)N1CCC[C@H]1C(=O)N[C@@H](Cc1ccc(N)cc1)C(=O)O (HELM PEPTIDE1{N.R.V.Y.I.H.P.[Nc1ccc(C[C@H](N[*:1])C(=O)O)cc1]}$$$$V2.0)
Activity (Rattus norvegicus [1]): 52.5%

CC[C@H](C)[C@H](NC(=O)[C@H](Cc1ccc(O)c(Cc2ccccc2)c1)NC(=O)[C@@H](NC(=O)[C@H](CCCNC(=N)N)NC(=O)[C@@H](N)CC(N)=O)C(C)C)C(=O)N[C@@H](Cc1cnc[nH]1)C(=O)N1CCC[C@H]1C(=O)N[C@@H](Cc1ccc([N+](=O)[O-])cc1)C(=O)O (HELM PEPTIDE1{N.R.V.[O=C([C@H](Cc1ccc(O)c(Cc2ccccc2)c1)N[*:1])[*:2]].I.H.P.[O=C(O)[C@H](Cc1ccc([N+](=O)[O-])cc1)N[*:1]]}$$$$V2.0)
Activity (Rattus norvegicus [1]): 0.16%

CCCC[C@H](NC(=O)[C@@H]1CCCN1C(=O)[C@H](Cc1c[nH]cn1)NC(=O)[C@@H](NC(=O)[C@H](Cc1ccc(O)cc1)NC(=O)[C@@H](NC(=O)[C@H](CCCNC(=N)N)NC(=O)[C@@H](N)CC(=O)O)C(C)C)[C@@H](C)CC)C(=O)O
Activity (Rattus norvegicus [1]): 7.3%

CC[C@H](C)[C@H](NC(=O)[C@H](Cc1ccc(O)cc1)NC(=O)[C@@H](NC(=O)[C@H](CCCN=C(N)N)NC(=O)[C@@H](N)CC(=O)O)C(C)C)C(=O)N[C@@H](Cc1c[nH]cn1)C(=O)N1CCC[C@H]1C(=O)N[C@@H](Cc1ccc(Br)cc1)C(=O)O
Activity (Rattus norvegicus [1]): 50%

H-NRVYVHPF-OH [ANGIOTENSIN AMIDE]
Activity (Rattus norvegicus [1]): 100%

CC[C@H](C)[C@H](NC(=O)[C@H](Cc1ccc(O)cc1)NC(=O)[C@@H](NC(=O)[C@H](CCCNC(=N)N)NC(=O)CNC)C(C)C)C(=O)N[C@@H](Cc1cnc[nH]1)C(=O)N1CCC[C@H]1C(=O)N[C@@H](CC(C)C)C(=O)O (HELM PEPTIDE1{[Sar].R.V.Y.I.H.P.L}$$$$V2.0)
T1/2 (Rattus norvegicus [2]): 45 min
inhibition (INH) (Rattus norvegicus [3]): 67%
inhibition (INH) (Rattus norvegicus [4]): 50%
Activity (Rattus norvegicus [1]): 2.5%

CC[C@H](C)[C@H](NC(=O)[C@H](Cc1ccc(O)cc1)NC(=O)[C@@H](NC(=O)[C@H](CCCNC(=N)N)NC(=O)[C@@H](N)CC(=O)O)C(C)C)C(=O)N[C@@H](Cc1c[nH]cn1)C(=O)N1CCC[C@H]1C(=O)N[C@@H](CC1CCCCC1)C(=O)O
Activity (Rattus norvegicus [1]): 20%
